One block for each compound: values may come before it.
Key:
[1] = biological target: T1, recombinant human CYP1B1 (Homo sapiens, UniProt Q16678); assay: EROD assay, recombinant human CYP1B1 inhibition; assay type: biochemical; conditions: selectivity for CYP1B1 over CYP1A1
T1 sequence (Q16678 1-543): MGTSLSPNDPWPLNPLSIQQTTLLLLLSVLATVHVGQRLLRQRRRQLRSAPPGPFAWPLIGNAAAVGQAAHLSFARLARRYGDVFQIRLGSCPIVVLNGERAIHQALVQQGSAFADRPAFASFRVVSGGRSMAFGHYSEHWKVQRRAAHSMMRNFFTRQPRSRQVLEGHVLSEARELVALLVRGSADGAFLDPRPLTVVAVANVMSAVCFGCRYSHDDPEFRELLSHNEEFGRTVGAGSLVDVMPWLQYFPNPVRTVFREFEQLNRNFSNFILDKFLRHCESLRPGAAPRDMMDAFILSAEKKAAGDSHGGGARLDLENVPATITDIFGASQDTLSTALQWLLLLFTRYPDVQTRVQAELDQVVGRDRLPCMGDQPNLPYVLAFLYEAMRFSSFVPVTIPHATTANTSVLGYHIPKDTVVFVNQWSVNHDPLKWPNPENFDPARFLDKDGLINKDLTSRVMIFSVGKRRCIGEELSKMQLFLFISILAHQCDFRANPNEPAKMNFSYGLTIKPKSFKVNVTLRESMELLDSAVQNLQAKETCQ

[2] = tested on: MCF-7/1B1 cells; assay type: cell-based, human
Summary of the method: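 MCF-7/1B1 cells were made by incubating parental MCF-7 with 10 nM TCDD for five days, then seeded at about 3000 cells/well in RPMI 1640/10% FBS for 24 h. Screen: 20 μM docetaxel alone or with 10 μM test compound. […] MTT read at 490 nm. Non-linear regression fit; mean ± SD of three independent measurements; Student's t test.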

[3] = tested on: parental MCF-7 cells; assay: MTT anti-proliferation assay in parental MCF-7 cells; assay type: cell-based; conditions: Homo sapiens, MCF7, read-out: IC50 of docetaxel in parental MCF-7 cells
Summary of the method: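 Parental MCF-7 cells were grown in RPMI 1640 with 10% FBS at 37 °C and 5% CO2. About 3000 cells/well were seeded and left 24 h, then exposed to six docetaxel concentrations. MTT read-out was absorbance at 490 nm. IC50 came from non-linear regression (log inhibitor vs normalized response, variable slope).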

[4] = biological target: T2, CYP1A1 (Homo sapiens, UniProt P04798); assay: EROD assay, recombinant human CYP1A1 inhibition; assay type: biochemical
T2 sequence (P04798 1-512): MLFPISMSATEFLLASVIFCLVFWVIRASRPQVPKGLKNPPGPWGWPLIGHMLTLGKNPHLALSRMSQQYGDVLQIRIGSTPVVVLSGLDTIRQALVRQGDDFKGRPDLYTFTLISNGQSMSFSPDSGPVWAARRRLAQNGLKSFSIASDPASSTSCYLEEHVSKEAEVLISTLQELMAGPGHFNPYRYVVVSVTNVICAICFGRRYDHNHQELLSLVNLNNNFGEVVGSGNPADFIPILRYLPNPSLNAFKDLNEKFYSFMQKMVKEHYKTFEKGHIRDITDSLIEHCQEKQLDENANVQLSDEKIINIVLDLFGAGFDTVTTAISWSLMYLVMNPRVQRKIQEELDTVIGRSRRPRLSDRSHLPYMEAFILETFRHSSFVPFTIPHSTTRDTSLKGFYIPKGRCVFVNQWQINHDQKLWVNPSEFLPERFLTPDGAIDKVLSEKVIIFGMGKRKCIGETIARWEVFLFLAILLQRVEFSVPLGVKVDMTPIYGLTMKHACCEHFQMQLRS
Summary of the method: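 Supersomes with P450 reductase. Test compound is taken from 10 mM DMSO stock into Tris–HCl pH 7.4 (final DMSO <1% v/v), at several concentrations. Methanol stop. Resorufin fluorescence read at ex 544/em 590 nm. IC50 from nonlinear regression, log(inhibitor) vs normalized response, variable slope.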

[5] = tested on: CYP1A2; conditions: read-out: IC50 CYP1A2; recombinant human enzyme; cited from earlier work
[6] = tested on: CYP1A1; conditions: read-out: IC50 CYP1A1; cited from earlier work

IC50 ratio 1A1/1B1 [1]: 5.5
Compound: COc1cc2c(=O)cc(-c3cccc(Br)c3)[nH]c2c2c(OC)cccc12 [Compound 5e, 2-(3-Bromophenyl)-6,10-dimethoxybenzo[h]quinolin-4(1H)-one]
antiproliferative activity of the compound alone ([2]; MCF-7/1B1 cells, varying concentrations, no docetaxel): a significant antiproliferative activity was not observed

fold resistance of MCF-7/1B1 cells to docetaxel versus parental MCF-7 cells [2]: 5 fold
Compound: CC(=O)O[C@@]12CO[C@@H]1C[C@H](O)[C@@]1(C)C(=O)[C@H](O)C3=C(C)[C@@H](OC(=O)[C@H](O)[C@@H](NC(=O)OC(C)(C)C)c4ccccc4)C[C@@](O)([C@@H](OC(=O)c4ccccc4)[C@H]21)C3(C)C [docetaxel, reference compound]
IC50 [3]: 29500 nM

IC50 [4]: 62.8 nM
Compound: O=c1cc(-c2ccccc2)oc2c1ccc1ccccc12 [ANF, α-Naphthoflavone]
IC50 [5]: […] | IC50 [6]: 60 nM

Reference: paper PMC9080015 (RSC Advances, 2018)
